This passage reports IC50 and LC50 results from ChEMBL document CHEMBL1124395, “Studies on bioactive compounds. 13. Synthesis and lack of growth-inhibitory properties of cyclohexane-1,2,4-triol 1,2-diesters, which resemble ring C of the phorbol ester molecule” (J Med Chem, 1989).

Each structure is given as a SMILES string.

The species entered for one assay is Homo sapiens. In words: Concentration which cause half-maximal growth inhibition of human A549 lung carcinoma cell line. It counts as functional. The method, boiled down: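 A549 human lung carcinoma cells ((2-5) × 10^4/well) grown in Ham's F12 with 10% fetal calf serum under 95% air/5% CO2 with compound for 4-5 days, until controls were confluent. Medium and compound were renewed every 2 days; diacylglycerols were added three times daily at 6-h intervals for 3 days. Final DMSO was ≤0.5%. Cells were trypsinised and counted by hemocytometer or Coulter counter. The 50% growth-inhibitory concentration was taken by linear regression (≥5 concentrations, four experiments).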

Assay [1] is described as follows: Concentration which cause half-maximal Lactate dehydrogenase in […]. The method, boiled down: (§1)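 A549 cells (1 × 10^5/well) exposed 24 h to compound in medium with only 1% fetal calf serum; diacylglycerols added 3 times at 6-hourly intervals. Supernatant briefly centrifuged and kept on ice, then LDH activity read spectrophotometrically. Maximal releasable LDH came from control cells lysed with 1% Triton X-100. Half-maximal release was obtained by linear regression of the linear part of curves (≥5 concentrations, four experiments).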

Assay [2] is described as follows: Concentration which cause half-maximal Lactate dehydrogenase release in […]. The method, boiled down:
as §1

In general, IC50 refers to the concentration needed to halve the response being measured. A low value points to inhibition by little substance. For orientation: LC50 means the concentration lethal to half of the exposed cells or organisms. Higher therefore signals a less lethal substance.

On to `CCCCCCCC(=O)OC[C@@H](CO)OC(=O)CCCCCCC`, for which the IC50 in the assay listed under Homo sapiens was found to be 44 µM. In addition, the LC50 in assay [1] is 56 µM.

`CCCCCCCC/C=C\CCCCCCCC(=O)OCC(CO)OC(C)=O` (stereo unspecified) returned an IC50 in the assay listed under Homo sapiens of 70 µM. The LC50 in assay [2] stood at 75 µM.

`CCCCCCCC(=O)O[C@@H]1CC[C@H](O)C[C@H]1OC(=O)CCCCCCC` displayed an IC50 in the assay filed under Homo sapiens of 43 µM. Besides, the LC50 in assay [1] was 36 µM.

In the assay listed under Homo sapiens, `CCCCCCCC(=O)O[C@H]1CC[C@H](O)C[C@H]1OC(=O)CCCCCCC` yielded an IC50 of 49 µM. In assay [2], the LC50 is 31 µM.

`CCCCCCCC(=O)O[C@H]1CC[C@H](O)C[C@@H]1OC(=O)CCCCCCC`: in the assay listed under Homo sapiens, the IC50 amounted to 58 µM. For the same compound, the LC50 in assay [1] is 46 µM.

`CCCCCCCCCCCCCC(=O)O[C@@]12[C@H](OC(C)=O)[C@@H](C)[C@@]3(O)[C@@H](C=C(CO)C[C@]4(C)C(=O)C(C)=C[C@@H]34)[C@@H]1C2(C)C` came in with an LC50 in assay [2] above 1 µM.
